Results from different studies.
Each line is one published result; the experiments were not run side by side.
Target: Serine/threonine-protein kinase D3 (PRKD3, Homo sapiens, UniProt O94806)
Sequence (O94806 1-890, as in one of the studies): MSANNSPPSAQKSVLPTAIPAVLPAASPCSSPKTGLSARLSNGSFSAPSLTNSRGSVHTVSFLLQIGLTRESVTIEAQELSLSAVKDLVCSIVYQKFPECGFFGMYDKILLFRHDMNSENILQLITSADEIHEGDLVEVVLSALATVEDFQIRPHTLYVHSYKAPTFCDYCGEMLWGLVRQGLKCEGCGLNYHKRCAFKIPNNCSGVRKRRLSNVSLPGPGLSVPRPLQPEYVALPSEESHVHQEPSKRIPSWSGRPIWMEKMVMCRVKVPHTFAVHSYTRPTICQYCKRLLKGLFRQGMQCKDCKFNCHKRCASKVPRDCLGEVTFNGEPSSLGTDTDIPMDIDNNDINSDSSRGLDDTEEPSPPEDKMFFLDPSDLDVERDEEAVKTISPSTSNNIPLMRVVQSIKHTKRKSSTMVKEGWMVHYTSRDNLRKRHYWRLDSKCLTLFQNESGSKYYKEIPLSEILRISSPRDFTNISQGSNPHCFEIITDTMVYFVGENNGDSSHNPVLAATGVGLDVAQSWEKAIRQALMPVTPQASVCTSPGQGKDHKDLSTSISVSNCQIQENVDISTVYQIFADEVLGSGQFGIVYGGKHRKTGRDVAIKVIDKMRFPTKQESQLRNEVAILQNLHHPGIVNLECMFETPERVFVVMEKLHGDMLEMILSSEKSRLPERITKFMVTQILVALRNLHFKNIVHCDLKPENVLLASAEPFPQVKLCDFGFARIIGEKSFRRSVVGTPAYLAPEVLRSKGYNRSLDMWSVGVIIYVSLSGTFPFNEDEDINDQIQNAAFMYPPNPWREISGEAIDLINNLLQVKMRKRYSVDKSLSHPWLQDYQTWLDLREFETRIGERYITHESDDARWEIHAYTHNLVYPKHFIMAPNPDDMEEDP

SMILES	read-out	action	technique	tested at	measurement	value
CC(C)(C)c1cc(C=C(C#N)C#N)cc(Br)c1O	enzyme activity	inhibitor		0.5 µM	remaining activity	92.7%
N#CC1(c2ccccn2)CCN(Cc2cc(C(=O)O)c(=O)n3ccccc23)CC1	cell-free assay		competition with immobilised ligand	1 µM	remaining binding	98%
COc1ncccc1-c1cnn2ccc(N3CCN(C(=O)OC(C)C)CC3)nc12	binding		competition with immobilised ligand	1 µM	remaining binding	100%
Nc1ncc(-c2nc(N3CCOCC3)nc(N3CCOCC3)n2)c(C(F)F)n1	binding		competition with immobilised ligand	10 µM	remaining binding	67%
O=c1[nH]c2ccccc2n1C1CCN(Cc2ccc(-c3[nH]c4cc5ncnc5cc4nc3-c3ccccc3)cc2)CC1	cell-free assay			0.5 µM	remaining signal	99.5%
Cc1nn(C)cc1-c1nc2c(N3CCN(Cc4ccc(Cl)cc4)CC3)c(Cl)cnc2[nH]1	binding		competition with immobilised ligand	1 µM	remaining binding	100%
COc1cc(Nc2ncc(F)c(Nc3ccc4c(n3)NC(=O)C(C)(C)O4)n2)cc(OC)c1OC	binding			10 µM	inhibition	0%
Cn1cncc1[C@](O)(COc1ccc(C#N)cc1-c1ccc(OC(F)(F)F)cc1)c1ccc(C#N)cc1	cell-free assay		competition with immobilised ligand	1 µM	remaining binding	100%
Cn1cc(-c2cc(F)cc(N3CCn4c(cc5c4CCCC5)C3=O)c2CO)cc(Nc2ccc(N3CCN(C4COC4)CC3)cn2)c1=O	enzyme activity	inhibitor		0.1 µM	inhibition	11%
